Measurements as given in ChEMBL document CHEMBL6083209, “Pyridazinone-based derivatives as anticancer agents endowed with anti-microbial activity: molecular design, synthesis, and biological investigation” (RSC Med Chem, 2024).
Converted amounts (≈) assume the structure as drawn. Values belong to the compound of their own block, whether it stands above or below them.

Assays:
[1] = system: CAKI-1; assay: Antiproliferative activity against human CAKI-1 cells assessed as growth inhibition incubated for 48 hrs by SRB method; type: functional
Method in brief: (§1)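 NCI-60 five-dose screen at 0.01, 0.1, 1, 10 and 100 μM, triplicate wells per dose. Cells were in RPMI 1640 with 5% FBS and 2 mM L-glutamine, pre-grown 24 h and then treated for 48 h at 37 °C. Read-out was TCA fixation and SRB absorbance at 515 nm.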

[2] = system: MCF7; assay: Antiproliferative activity against human MCF7 cells assessed as growth inhibition incubated for 48 hrs by SRB method; type: functional; method in brief: as §1
[3] = system: U-251; assay: Antiproliferative activity against human U-251 cells assessed as growth inhibition at 10 uM incubated for 48 hrs by SRB method; type: functional; details: read-out: GI
Method in brief: (§2)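 NCI-60 one-dose screen at 10 μM. Cells were grown in RPMI 1640 with 5% FBS and 2 mM L-glutamine and plated at 5000–40 000 cells/well for 24 h. Drug exposure was 48 h at 37 °C, 5% CO2. Cells were fixed with TCA, stained with 0.4% SRB and read at 515 nm. Growth is expressed as percent of untreated control and time-zero plates.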

[4] = system: HOP-62; assay: Antiproliferative activity against human HOP-62 cells assessed as growth inhibition at 10 uM incubated for 48 hrs by SRB method; type: functional; details: read-out: GI; method in brief: as §2
[5] = system: BT-549; assay: Antiproliferative activity against human BT-549 cells assessed as growth inhibition at 10 uM incubated for 48 hrs by SRB method; type: functional; details: read-out: GI; method in brief: as §2
[6] = system: MDA-MB-468; assay: Antiproliferative activity against human MDA-MB-468 cells assessed as growth inhibition incubated for 48 hrs by SRB method; type: functional; method in brief: as §1
[7] = system: EKVX; assay: Antiproliferative activity against human EKVX cells assessed as growth inhibition incubated for 48 hrs by SRB method; type: functional; method in brief: as §1
[8] = system: A549; assay: Antiproliferative activity against human A549 cells assessed as growth inhibition at 10 uM incubated for 48 hrs by SRB method; type: functional; details: read-out: GI; method in brief: as §2
[9] = system: UACC-62; assay: Antiproliferative activity against human UACC-62 cells assessed as growth inhibition incubated for 48 hrs by SRB method; type: functional
Method in brief: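 NCI-60 five-dose screen at 0.01, 0.1, 1, 10 and 100 μM, triplicate wells per dose. Cells grown in RPMI 1640/5% FBS, preincubated 24 h, then exposed 48 h at 37 °C. TCA fixation, SRB stain, A515.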

[10] = system: NCI-H23; assay: Antiproliferative activity against human NCI-H23 cells assessed as growth inhibition incubated for 48 hrs by SRB method; type: functional; method in brief: as §1
[11] = system: DU-145; assay: Antiproliferative activity against human DU-145 cells assessed as growth inhibition at 10 uM incubated for 48 hrs by SRB method; type: functional; details: read-out: GI; method in brief: as §2
[12] = system: M14; assay: Antiproliferative activity against human M14 cells assessed as growth inhibition incubated for 48 hrs by SRB method; type: functional; method in brief: as §1
[13] = system: UO-31; assay: Antiproliferative activity against human UO-31 cells assessed as growth inhibition at 10 uM incubated for 48 hrs by SRB method; type: functional; details: read-out: GI
Method in brief: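 NCI-60 one-dose screen at 10 μM. Cells grown in RPMI 1640 with 5% FBS and 2 mM L-glutamine, plated at 5000–40 000 cells/well and preincubated 24 h at 37 °C, 5% CO2. Drug exposure 48 h. Fixed with TCA and stained with 0.4% SRB, absorbance read at 515 nm. Percent growth calculated against untreated control and time-zero plates.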

[14] = system: Escherichia coli; assay: Antimicrobial activity against Escherichia coli ATCC 25922 by broth microdilution method
[15] = system: HOP-92; assay: Antiproliferative activity against human HOP-92 cells assessed as growth inhibition at 10 uM incubated for 48 hrs by SRB method; type: functional; details: read-out: GI; method in brief: as §2
[16] = system: UACC-257; assay: Antiproliferative activity against human UACC-257 cells assessed as growth inhibition incubated for 48 hrs by SRB method; type: functional; method in brief: as §1
[17] = system: Candida albicans; assay: Antimicrobial activity against Candida albicans ATCC 10231 by broth microdilution method
[18] = system: MDA-MB-468; assay: Antiproliferative activity against human MDA-MB-468 cells assessed as growth inhibition at 10 uM incubated for 48 hrs by SRB method; type: functional; details: read-out: GI; method in brief: as §2
[19] = system: SK-MEL-2; assay: Antiproliferative activity against human SK-MEL-2 cells assessed as growth inhibition incubated for 48 hrs by SRB method; type: functional; method in brief: as §1
[20] = system: SF-268; assay: Antiproliferative activity against human SF-268 cells assessed as growth inhibition incubated for 48 hrs by SRB method; type: functional; method in brief: as §1
[21] = system: SK-OV-3; assay: Antiproliferative activity against human SK-OV-3 cells assessed as growth inhibition at 10 uM incubated for 48 hrs by SRB method; type: functional; details: read-out: GI; method in brief: as §2
[22] = system: NCI/ADR-RES; assay: Antiproliferative activity against human NCI-ADR-RES cells assessed as growth inhibition at 10 uM incubated for 48 hrs by SRB method; type: functional; details: read-out: GI; method in brief: as §2
[23] = system: HOP-92; assay: Antiproliferative activity against human HOP-92 cells assessed as growth inhibition incubated for 48 hrs by SRB method; type: functional; method in brief: as §1
[24] = system: PC-3; assay: Antiproliferative activity against human PC-3 cells assessed as growth inhibition incubated for 48 hrs by SRB method; type: functional; method in brief: as §1
[25] = system: SF-295; assay: Antiproliferative activity against human SF-295 cells assessed as growth inhibition incubated for 48 hrs by SRB method; type: functional; method in brief: as §1
[26] = system: LOX IMVI; assay: Antiproliferative activity against human LOX IMVI cells assessed as growth inhibition at 10 uM incubated for 48 hrs by SRB method; type: functional; details: read-out: GI; method in brief: as §2
[27] = system: SN12C; assay: Antiproliferative activity against human SN12C cells assessed as growth inhibition incubated for 48 hrs by SRB method; type: functional; method in brief: as §1
[28] = system: SNB-75; assay: Antiproliferative activity against human SNB-75 cells assessed as growth inhibition incubated for 48 hrs by SRB method; type: functional; method in brief: as §1
[29] = system: SK-MEL-28; assay: Antiproliferative activity against human SK-MEL-28 cells assessed as growth inhibition incubated for 48 hrs by SRB method; type: functional; method in brief: as §1
[30] = system: MCF7; assay: Antiproliferative activity against human MCF7 cells assessed as growth inhibition at 10 uM incubated for 48 hrs by SRB method; type: functional; details: read-out: GI; method in brief: as §2
[31] = system: 786-0; assay: Antiproliferative activity against human 786-0 cells assessed as growth inhibition at 10 uM incubated for 48 hrs by SRB method; type: functional; details: read-out: GI; method in brief: as §2
[32] = system: NCI-H226; assay: Antiproliferative activity against human NCI-H226 cells assessed as growth inhibition at 10 uM incubated for 48 hrs by SRB method; type: functional; details: read-out: GI; method in brief: as §2
[33] = system: Staphylococcus aureus; assay: Antimicrobial activity against Staphylococcus aureus ATCC 29213 by broth microdilution method
[34] = system: OVCAR-8; assay: Antiproliferative activity against human OVCAR-8 cells assessed as growth inhibition incubated for 48 hrs by SRB method; type: functional; method in brief: as §1
[35] = system: Staphylococcus aureus; assay: Antimicrobial activity against Staphylococcus aureus NCTC 8325 incubated for 45 mins; type: functional; details: NCTC 8325, 0.75 h

- GI50 [2]: 2.44 µM
- GI50 [6]: 1.66 µM
- GI50 [10]: 3.54 µM
- MIC [14]: 512 µg/mL (≈ 1200 µM)
- MIC [17]: 512 µg/mL (≈ 1200 µM)
- GI50 [19]: 1.86 µM
- GI50 [24]: 3.63 µM
- GI50 [29]: 2 µM
- MIC [33]: 128 µg/mL (≈ 300 µM)
- GI50 [34]: 3.47 µM
SMILES: O=c1ccc(/C=C/c2ccc(NC(=S)Nc3cccc(Br)c3)cc2)n[nH]1
- GI50 [1]: 2.57 µM
- inhibition of growth at 10 µM [3]: 100%
- inhibition of growth at 10 µM [4]: 98.1%
- inhibition of growth at 10 µM [5]: 95.5%
- GI50 [7]: 3.54 µM
- inhibition of growth at 10 µM [8]: 74%
- GI50 [9]: 2.34 µM
- inhibition of growth at 10 µM [11]: 91.5%
- GI50 [12]: 2.57 µM
- inhibition of growth at 10 µM [13]: 76.2%
- inhibition of growth at 10 µM [15]: 100%
- GI50 [16]: 3.24 µM
- inhibition of growth at 10 µM [18]: 88.1%
- GI50 [20]: 2.82 µM
- inhibition of growth at 10 µM [21]: 82.6%
- inhibition of growth at 10 µM [22]: 85.7%
- GI50 [23]: 2.51 µM
- GI50 [25]: 2.69 µM
- inhibition of growth at 10 µM [26]: 88.8%
- GI50 [27]: 3.02 µM
- GI50 [28]: 3.98 µM
- inhibition of growth at 10 µM [30]: 72.7%
- inhibition of growth at 10 µM [31]: 88.2%
- inhibition of growth at 10 µM [32]: 88.2%

- MIC [35]: 3 µg/mL (≈ 6.45 µM)
- MIC [14]: 1 µg/mL (≈ 2.15 µM)
- MIC [17]: > 128 µg/mL
- MIC [33]: 4 µg/mL (≈ 8.61 µM)
SMILES: CNC(=O)c1cc(Oc2ccc(NC(=O)Nc3ccc(Cl)c(C(F)(F)F)c3)cc2)ccn1 [SORAFENIB]
